IDH1 mut inh: inhibitors of IDH1 R132H reductase, primary screen, biochemical, plate reader, single point | Isocitrate dehydrogenase [NADP] cytoplasmic (Homo sapiens), O75874 | diaphorase/resazurin fluorescence, 60 min | inhibition, % at 10 µM | 70,000 tested, 0.18% active | AID 624101, 2012; in the data active = inhibition above about 34%;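 note: 0% = DMSO and 100% = no enzyme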
Target sequence (O75874 whole entry R132H): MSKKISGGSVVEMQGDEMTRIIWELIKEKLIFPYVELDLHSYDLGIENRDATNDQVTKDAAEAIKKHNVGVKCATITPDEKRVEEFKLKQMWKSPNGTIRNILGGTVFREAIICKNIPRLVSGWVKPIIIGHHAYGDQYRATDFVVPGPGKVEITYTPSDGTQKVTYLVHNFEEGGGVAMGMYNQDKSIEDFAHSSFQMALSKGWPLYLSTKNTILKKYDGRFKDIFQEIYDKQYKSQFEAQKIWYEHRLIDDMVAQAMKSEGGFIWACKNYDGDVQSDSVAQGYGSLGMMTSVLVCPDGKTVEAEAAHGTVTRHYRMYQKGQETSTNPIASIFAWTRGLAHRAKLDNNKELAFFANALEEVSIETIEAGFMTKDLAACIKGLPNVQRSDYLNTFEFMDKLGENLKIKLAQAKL
KDM4C inh: inhibitors of GASC-1 (KDM4C) histone demethylase, primary screen, biochemical, single concentration HTS; 96,000 tested, 0.15% active; GST-KDM4C 2-372, H3K9me3 peptide, LANCE TR-FRET; AID 720574, 2013; Lysine-specific demethylase 4C (Homo sapiens), Q9H3R0; inhibition, % at 12.5 µM;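 active = mean replicate inhibition above about 25%, with at least 55% of replicates also reaching it, limit read from the data, passing the limit was not always enough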
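Test system – GST-tagged GASC-1 (JMJD2C) catalytic fragment, aa 2-372 · Medium – HEPES buffer, pH 7.5, plus ascorbate · Reagent – H3K9me3 peptide with Fe(II)/2OG · Compound – one test concentration per compound · Timing – 30 min reaction, 60 min detection, RT · Technique – TR-FRET with Eu antibody and ULight streptavidin, EDTA stop · Read-out basis – inhibition from TR-FRET ratio decrease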
T cruzi growth: T. cruzi intracellular proliferation inhibitors, primary screen, cell-based, beta-gal Tulahuen parasites, NIH3T3 host, luminescence. T. cruzi beta-gal in NIH3T3, GalScreen luminescence, 90 h. inhibition, % at 8.34 µM. 77,000 tested, 5.9% active;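 active = mean inhibition above about 93%, with at least 55% of replicates each passing it, limit read from the data, passing the limit was not always enough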
Numbers without * were called inactive; ! = a repeat was not active. The full list was thinned out, with hits kept by preference.

`CN(C)C(=O)c1ccc(-c2ccc3c(c2)[C@H]2[C@H](CCN2Cc2ccc4c(c2)OCO4)[C@@H](CO)N3)cc1` gave KDM4C inh 0 and T cruzi growth 53.
`C[C@@H]1CN([C@H](C)CO)S(=O)(=O)c2ccc(C#CCN(C)C)cc2O[C@@H]1CN(C)C(=O)C1CCC1` gave KDM4C inh 4 and T cruzi growth 72.
Screening N#C[C@@H]1[C@@H](c2ccc(C#CC3CCCCC3)cc2)[C@H](CO)N1C(=O)Cc1ccccn1 returned KDM4C inh -3 and T cruzi growth 89.
For Cc1scc(C(=O)Nc2cccc(Cn3cccn3)c2)c1-c1ccccc1 the results were IDH1 mut inh -1.
CS(=O)(=O)N1[C@H](C#N)[C@H](c2ccc(C#CC3CCCCC3)cc2)[C@H]1CO was read as KDM4C inh -2 and T cruzi growth 99*.
Screening Cc1ccc(NC(=O)CSc2nnc(-c3cccc4ccccc34)n2-c2ccccc2)c(C)c1 returned IDH1 mut inh 0.
COCCOC(=O)N1C(=O)[C@@]2(c3ccccc31)[C@H](C(=O)NC[C@H](O)c1ccccc1)[C@H]1C(=O)O[C@H](c3ccccc3)[C@H](c3ccccc3)N1[C@@H]2c1ccc(OCCO)cc1 was read as IDH1 mut inh 0.
C[C@@H]1CN([C@H](C)CO)S(=O)(=O)c2ccc(-c3ccccc3F)cc2O[C@H]1CN(C)S(C)(=O)=O was read as IDH1 mut inh -2, KDM4C inh 0 and T cruzi growth -24.
For Cc1ccc(S(=O)(=O)N(C)C[C@H]2Oc3cc(C4=CCCC4)ccc3S(=O)(=O)N([C@H](C)CO)C[C@@H]2C)cc1 the results were IDH1 mut inh 1 and KDM4C inh -3.
`CCC(=O)Nc1ccc2c(c1)OC[C@H](C)N(CC1CCOCC1)C[C@H](C)[C@H](OC)CN(C)C2=O` gave IDH1 mut inh 2, KDM4C inh 44* and T cruzi growth 19.
C[C@@H]1CN([C@@H](C)CO)C(=O)c2cc(NS(=O)(=O)c3ccc(F)cc3)ccc2O[C@@H](C)CCCCO[C@@H]1CN(C)C(=O)CCC(F)(F)F was read as KDM4C inh 5.
`CO[C@@H]1CN(C)C(=O)c2ccc(NC(=O)Nc3c(C)noc3C)cc2OC[C@H](C)N(C)C[C@@H]1C` gave IDH1 mut inh 0, KDM4C inh 51* and T cruzi growth 25.
CO[C@@H]1CN(C)C(=O)c2cc(NC(=O)c3cccc(F)c3)ccc2OC[C@H](C)N(C(C)=O)C[C@H]1C was read as IDH1 mut inh 98*, KDM4C inh 65* and T cruzi growth 44.
Screening CC(C)=CCC1Cc2c(cc(O)c(C(=O)C(C)C)c2O)OC1(C)C (stereo unspecified) returned IDH1 mut inh 4.
Screening COC(=O)c1cc(C(=O)OC)cc(-n2c(C)cc(C(=O)CSc3nc(C)cc(C)c3C#N)c2C)c1 returned IDH1 mut inh 0.
Screening CCn1c(SCC(=O)Nc2ccc(Cl)cc2Cl)nnc1-c1cccc(C)c1 returned IDH1 mut inh 0.
CN(C)c1ccc2c(c1)[C@H]1C[C@H](CC(=O)NCc3ccccc3)O[C@@H](CO)[C@H]1O2 was read as IDH1 mut inh -2, KDM4C inh 36* and T cruzi growth 22.
For COCC(=O)NC[C@@H]1N[C@@H](CO)[C@H]1c1ccc(C2=CCCC2)cc1 the results were KDM4C inh 5 and T cruzi growth -1.
Screening CO[C@H]1CN(C)C(=O)c2cc(NC(=O)c3ccccc3)ccc2OC[C@@H](C)N(C(C)=O)C[C@@H]1C returned IDH1 mut inh 87* and T cruzi growth -65.
COc1ccc(CN(C)C[C@@H]2OCCCC[C@@H](C)Oc3ccc(NC(=O)NC(C)C)cc3C(=O)N([C@H](C)CO)C[C@H]2C)cc1 was read as IDH1 mut inh 68*, KDM4C inh inconclusive and T cruzi growth 37.
CO[C@H]1CN(C)C(=O)c2ccc(NS(=O)(=O)c3cccc(F)c3)cc2OC[C@@H](C)N(Cc2cc(F)ccc2F)C[C@H]1C was read as IDH1 mut inh 0 and KDM4C inh 1.
For Cc1noc(C)c1S(=O)(=O)N(C)C[C@H]1OCCCC[C@@H](C)Oc2ccc(NC(=O)Nc3ccc(C(F)(F)F)cc3)cc2C(=O)N([C@@H](C)CO)C[C@H]1C the results were KDM4C inh 0 and T cruzi growth 97*.
For CO[C@@H]1CN(C)C(=O)c2ccc(NC(=O)c3ccccc3)cc2OC[C@H](C)N(C)C[C@@H]1C the results were IDH1 mut inh 89*, KDM4C inh 19 and T cruzi growth -10.
